Source: ChEMBL document CHEMBL1137547, “Synthesis and antifungal activities of novel 2-aminotetralin derivatives” (2007)
≈ marks a conversion by molar mass, not a printed value.

How the values were obtained:
Format in all cases: functional
Aspergillus fumigatus = assay: Antifungal activity against Aspergillus fumigatus
Method in brief: (§1)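 NCCLS broth serial dilution in RPMI 1640 buffered with 0.165 M MOPS. Compounds were dissolved in DMSO and serially diluted in medium. Strains came from ATCC or clinical isolates. The growth MIC for filamentous fungi was read at 7 d, taken as the lowest concentration giving ≥80% turbidity inhibition versus the growth control.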

Fonsecaea compacta = assay: Antifungal activity against Fonsecaea compacta; method in brief: as §1
Trichophyton rubrum = assay: Antifungal activity against Trichophyton rubrum
Method in brief: (§2)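 Dermatophytes were tested by NCCLS serial dilution in RPMI 1640 with 0.165 M MOPS and incubated at 28 °C. Compounds were dissolved in DMSO and diluted in medium. Strains came from ATCC or clinical isolates. The MIC was read at 7 d as the lowest concentration reducing turbidity by ≥80% relative to the drug-free control.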

Microsporum = assay: Antifungal activity against Microsporum gypseum; method in brief: as §2
Cryptococcus neoformans = assay: Antifungal activity against Cryptococcus neoformans after 72 hrs
Method in brief: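 Cryptococcus neoformans was tested by NCCLS serial dilution in MOPS-buffered (0.165 M) RPMI 1640 at 35 °C. Compounds were dissolved in DMSO and diluted in medium. The MIC was read at 72 h as the lowest concentration giving turbidity inhibition of ≥80% relative to the growth control.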

Candida parapsilosis = assay: Antifungal activity against Candida parapsilosis after 24 hrs; settings: Lodderomyces parapsilosis
Method in brief: (§3)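 Candida yeasts were tested by NCCLS microdilution in RPMI 1640 buffered with 0.165 M MOPS and incubated at 35 °C. Compounds were dissolved in DMSO and serially diluted in medium. Isolates came from ATCC or the clinic. The MIC was read at 24 h as the lowest concentration achieving ≥80% growth inhibition versus the control.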

Candida albicans = assay: Antifungal activity against Candida albicans after 24 hrs; method in brief: as §3

SMILES	MIC (Aspergillus fumigatus) [µM]	MIC (Fonsecaea compacta) [µM]	MIC (Trichophyton rubrum) [µM]	MIC (Microsporum) [µM]	MIC (Cryptococcus neoformans) [µM]	MIC (Candida parapsilosis) [µM]	MIC (Candida albicans) [µM]
CCCCCCCCCCN1CCc2cc(O)c(O)cc2C1	16 (≈ 4.89 µg/mL)	16 (≈ 4.89 µg/mL)	1 (≈ 0.305 µg/mL)	> 64	1 (≈ 0.305 µg/mL)	0.5 (≈ 0.153 µg/mL)	> 64
Oc1ccc2c(c1)CC(Nc1ccc(Cl)cc1)CC2 (stereo not given)	64 (≈ 17.5 µg/mL)	32 (≈ 8.76 µg/mL)	2 (≈ 0.548 µg/mL)	4 (≈ 1.1 µg/mL)	16 (≈ 4.38 µg/mL)	32 (≈ 8.76 µg/mL)	> 64
Oc1cccc2c1CC(Nc1ccc(Cl)cc1)CC2 (stereo not given)	> 64	64 (≈ 17.5 µg/mL)	8 (≈ 2.19 µg/mL)	8 (≈ 2.19 µg/mL)	32 (≈ 8.76 µg/mL)	32 (≈ 8.76 µg/mL)	16 (≈ 4.38 µg/mL)
CCCCCCCCNC1CCc2cccc(OC)c2C1 (stereo not given)	32 (≈ 9.26 µg/mL)	8 (≈ 2.32 µg/mL)	4 (≈ 1.16 µg/mL)	8 (≈ 2.32 µg/mL)	16 (≈ 4.63 µg/mL)	32 (≈ 9.26 µg/mL)	16 (≈ 4.63 µg/mL)
COc1ccc(NC2CCc3cccc(OC)c3C2)cc1 (stereo not given)	> 64	> 64	32 (≈ 9.07 µg/mL)	16 (≈ 4.53 µg/mL)	> 64	> 64	> 64
COc1ccc(NC2CCc3ccc(O)cc3C2)cc1 (stereo not given)	> 64	> 64	0.5 (≈ 0.135 µg/mL)	32 (≈ 8.62 µg/mL)	> 64	64 (≈ 17.2 µg/mL)	> 64
CCCCCCCCNC1CCc2c(O)cccc2C1 (stereo not given)	> 64	8 (≈ 2.2 µg/mL)	4 (≈ 1.1 µg/mL)	8 (≈ 2.2 µg/mL)	32 (≈ 8.81 µg/mL)	64 (≈ 17.6 µg/mL)	8 (≈ 2.2 µg/mL)
CCCCCCCCCNC1CCc2ccc(OC)cc2C1 (stereo not given)	16 (≈ 4.86 µg/mL)	2 (≈ 0.607 µg/mL)	0.0625 (≈ 0.019 µg/mL)	4 (≈ 1.21 µg/mL)	4 (≈ 1.21 µg/mL)	4 (≈ 1.21 µg/mL)	0.25 (≈ 0.0759 µg/mL)
CCCCCCCCCNC1CCc2cccc(OC)c2C1 (stereo not given)	16 (≈ 4.86 µg/mL)	2 (≈ 0.607 µg/mL)	2 (≈ 0.607 µg/mL)	64 (≈ 19.4 µg/mL)	4 (≈ 1.21 µg/mL)	1 (≈ 0.303 µg/mL)	0.5 (≈ 0.152 µg/mL)
CCCCCCCCCNC1CCc2c(O)cccc2C1 (stereo not given)	64 (≈ 18.5 µg/mL)	4 (≈ 1.16 µg/mL)	4 (≈ 1.16 µg/mL)	8 (≈ 2.32 µg/mL)	8 (≈ 2.32 µg/mL)	32 (≈ 9.26 µg/mL)	1 (≈ 0.289 µg/mL)
CCCCCCCCCNC1CCc2cccc(O)c2C1 (stereo not given)	16 (≈ 4.63 µg/mL)	4 (≈ 1.16 µg/mL)	4 (≈ 1.16 µg/mL)	4 (≈ 1.16 µg/mL)	8 (≈ 2.32 µg/mL)	8 (≈ 2.32 µg/mL)	1 (≈ 0.289 µg/mL)
CCCCCCCCCCNC1CCc2cc(OC)ccc2C1 (stereo not given)	> 64	8 (≈ 2.54 µg/mL)	1 (≈ 0.318 µg/mL)	4 (≈ 1.27 µg/mL)	16 (≈ 5.08 µg/mL)	8 (≈ 2.54 µg/mL)	0.25 (≈ 0.0794 µg/mL)
CCCCCCCCCCNC1CCc2ccc(O)cc2C1 (stereo not given)	32 (≈ 9.71 µg/mL)	2 (≈ 0.607 µg/mL)	0.25 (≈ 0.0759 µg/mL)	4 (≈ 1.21 µg/mL)	1 (≈ 0.303 µg/mL)	4 (≈ 1.21 µg/mL)	1 (≈ 0.303 µg/mL)
CCCCCCCCCCCCNC1CCc2c(cccc2OC)C1 (stereo not given)	> 64	8 (≈ 2.76 µg/mL)	0.5 (≈ 0.173 µg/mL)	16 (≈ 5.53 µg/mL)	8 (≈ 2.76 µg/mL)	16 (≈ 5.53 µg/mL)	8 (≈ 2.76 µg/mL)
COc1ccc2c(c1)CCC(Nc1ccc(Cl)cc1)C2 (stereo not given)	> 64	> 64	1 (≈ 0.288 µg/mL)	16 (≈ 4.6 µg/mL)	> 64	> 64	> 64
COc1cccc2c1CC(Nc1ccc(Cl)cc1)CC2 (stereo not given)	> 64	> 64	> 64	32 (≈ 9.21 µg/mL)	> 64	> 64	> 64
CCCCCCCCCCNC1CCc2cccc(OC)c2C1 (stereo not given)	16 (≈ 5.08 µg/mL)	1 (≈ 0.318 µg/mL)	1 (≈ 0.318 µg/mL)	2 (≈ 0.635 µg/mL)	1 (≈ 0.318 µg/mL)	2 (≈ 0.635 µg/mL)	0.25 (≈ 0.0794 µg/mL)
CCCCCCCCNC1CCc2ccc(OC)cc2C1 (stereo not given)	64 (≈ 18.5 µg/mL)	4 (≈ 1.16 µg/mL)	4 (≈ 1.16 µg/mL)	8 (≈ 2.32 µg/mL)	16 (≈ 4.63 µg/mL)	32 (≈ 9.26 µg/mL)	1 (≈ 0.289 µg/mL)
Oc1ccc2c(c1)CCC(Nc1ccc(Cl)cc1)C2 (stereo not given)	64 (≈ 17.5 µg/mL)	32 (≈ 8.76 µg/mL)	0.25 (≈ 0.0684 µg/mL)	4 (≈ 1.1 µg/mL)	16 (≈ 4.38 µg/mL)	32 (≈ 8.76 µg/mL)	> 64
COc1ccc(NC2CCc3cccc(O)c3C2)cc1 (stereo not given)	> 64	> 64	2 (≈ 0.539 µg/mL)	16 (≈ 4.31 µg/mL)	> 64	> 64	> 64
COc1ccc(NC2CCc3cc(OC)ccc3C2)cc1 (stereo not given)	> 64	> 64	8 (≈ 2.27 µg/mL)	8 (≈ 2.27 µg/mL)	> 64	> 64	> 64
COc1ccc(NC2CCc3c(O)cccc3C2)cc1 (stereo not given)	> 64	> 64	0.25 (≈ 0.0673 µg/mL)	16 (≈ 4.31 µg/mL)	> 64	32 (≈ 8.62 µg/mL)	> 64
COc1ccc(NC2CCc3cc(O)ccc3C2)cc1 (stereo not given)	> 64	> 64	0.5 (≈ 0.135 µg/mL)	16 (≈ 4.31 µg/mL)	64 (≈ 17.2 µg/mL)	64 (≈ 17.2 µg/mL)	> 64
COc1ccc2c(c1)CC(Nc1ccc(Cl)cc1)CC2 (stereo not given)	> 64	> 64	16 (≈ 4.6 µg/mL)	16 (≈ 4.6 µg/mL)	> 64	> 64	> 64
CCCCCCCCCCCCNC1CCc2cc(OC)ccc2C1 (stereo not given)	> 64	64 (≈ 22.1 µg/mL)	4 (≈ 1.38 µg/mL)	> 64	4 (≈ 1.38 µg/mL)	32 (≈ 11.1 µg/mL)	4 (≈ 1.38 µg/mL)
COc1ccc(NC2CCc3ccc(OC)cc3C2)cc1 (stereo not given)	> 64	64 (≈ 18.1 µg/mL)	0.5 (≈ 0.142 µg/mL)	16 (≈ 4.53 µg/mL)	> 64	> 64	> 64
CCCCCCCCNC1CCc2ccc(O)cc2C1 (stereo not given)	> 64	8 (≈ 2.2 µg/mL)	8 (≈ 2.2 µg/mL)	4 (≈ 1.1 µg/mL)	16 (≈ 4.41 µg/mL)	32 (≈ 8.81 µg/mL)	4 (≈ 1.1 µg/mL)
CCCCCCCCCNC1CCc2ccc(O)cc2C1 (stereo not given)	64 (≈ 18.5 µg/mL)	8 (≈ 2.32 µg/mL)	4 (≈ 1.16 µg/mL)	8 (≈ 2.32 µg/mL)	8 (≈ 2.32 µg/mL)	16 (≈ 4.63 µg/mL)	1 (≈ 0.289 µg/mL)
COc1cccc2c1CCC(Nc1ccc(Cl)cc1)C2 (stereo not given)	> 64	> 64	2 (≈ 0.576 µg/mL)	16 (≈ 4.6 µg/mL)	> 64	> 64	> 64
Oc1cccc2c1CCC(Nc1ccc(Cl)cc1)C2 (stereo not given)	64 (≈ 17.5 µg/mL)	16 (≈ 4.38 µg/mL)	2 (≈ 0.548 µg/mL)	0.5 (≈ 0.137 µg/mL)	8 (≈ 2.19 µg/mL)	8 (≈ 2.19 µg/mL)	2 (≈ 0.548 µg/mL)
